Test results published in ChEMBL document CHEMBL1154352, “Toll-like receptor 7 selective synthetic oligoribonucleotide agonists: synthesis and structure-activity relationship studies” (J Med Chem, 2009).
Calls of active or inactive are those of the source. The calls are words filed in the database; no cut-off is given here.

Experiments:
[1] = organism: Homo sapiens; assay: Ratio of human TLR7 activity to human TLR8 activity
In short: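 TLR7/TLR8 ratio computed from fold NF-κB (SEAP reporter) activation in HEK293 cells stably expressing human TLR7 versus TLR8, compounds at 50 μg/mL, 18 h exposure; representative of three independent experiments.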

[2] = target: T1, Toll-like receptor 7 (Homo sapiens) (UniProt Q9NYK1); assay: Activation of human TLR7 expressed in HEK293XL assessed as induction of NF-kappaB activity by reporter gene assay
T1 sequence (whole entry): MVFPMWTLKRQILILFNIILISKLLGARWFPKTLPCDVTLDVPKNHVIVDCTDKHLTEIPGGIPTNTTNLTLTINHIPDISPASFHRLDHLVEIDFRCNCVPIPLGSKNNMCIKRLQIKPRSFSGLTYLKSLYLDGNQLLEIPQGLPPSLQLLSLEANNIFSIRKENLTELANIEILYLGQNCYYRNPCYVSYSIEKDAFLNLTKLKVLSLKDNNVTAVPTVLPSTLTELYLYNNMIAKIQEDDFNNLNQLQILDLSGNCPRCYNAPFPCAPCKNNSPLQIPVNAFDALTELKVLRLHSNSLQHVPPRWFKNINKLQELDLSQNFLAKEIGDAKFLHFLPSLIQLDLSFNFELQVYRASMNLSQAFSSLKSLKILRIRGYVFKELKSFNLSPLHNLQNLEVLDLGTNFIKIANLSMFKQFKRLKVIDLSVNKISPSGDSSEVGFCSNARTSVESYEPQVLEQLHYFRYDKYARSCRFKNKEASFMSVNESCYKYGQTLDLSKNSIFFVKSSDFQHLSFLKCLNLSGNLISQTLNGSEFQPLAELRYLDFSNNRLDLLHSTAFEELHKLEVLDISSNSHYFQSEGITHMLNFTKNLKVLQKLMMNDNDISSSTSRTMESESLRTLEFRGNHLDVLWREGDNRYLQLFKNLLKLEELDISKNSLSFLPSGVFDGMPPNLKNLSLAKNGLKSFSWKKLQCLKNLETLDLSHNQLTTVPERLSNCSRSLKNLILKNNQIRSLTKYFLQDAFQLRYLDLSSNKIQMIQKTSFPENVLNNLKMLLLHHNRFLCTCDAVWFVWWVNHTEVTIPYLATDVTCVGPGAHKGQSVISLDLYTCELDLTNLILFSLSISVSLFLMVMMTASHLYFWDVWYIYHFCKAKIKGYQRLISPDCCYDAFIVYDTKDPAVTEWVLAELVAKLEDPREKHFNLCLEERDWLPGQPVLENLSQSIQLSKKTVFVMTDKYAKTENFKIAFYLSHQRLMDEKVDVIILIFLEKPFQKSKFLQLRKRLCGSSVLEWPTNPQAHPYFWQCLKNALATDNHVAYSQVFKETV
In short: (§1)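 HEK293 cells stably expressing human TLR7 or TLR8, transiently transfected with SEAP reporter plasmid; medium replaced, SIMRA compounds added, 18 h incubation. Supernatant SEAP measured by QuantiBlue; expressed as fold increase in NF-κB activity over PBS control. Tabulated data at 50 μg/mL, representative of three independent experiments.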

[3] = target: T2, Toll-like receptor 8 (Homo sapiens) (UniProt Q9NR97); assay: Activation of human TLR8 expressed in HEK293XL assessed as induction of NF-kappaB activity by reporter gene assay; in short: as §1
T2 sequence (whole entry): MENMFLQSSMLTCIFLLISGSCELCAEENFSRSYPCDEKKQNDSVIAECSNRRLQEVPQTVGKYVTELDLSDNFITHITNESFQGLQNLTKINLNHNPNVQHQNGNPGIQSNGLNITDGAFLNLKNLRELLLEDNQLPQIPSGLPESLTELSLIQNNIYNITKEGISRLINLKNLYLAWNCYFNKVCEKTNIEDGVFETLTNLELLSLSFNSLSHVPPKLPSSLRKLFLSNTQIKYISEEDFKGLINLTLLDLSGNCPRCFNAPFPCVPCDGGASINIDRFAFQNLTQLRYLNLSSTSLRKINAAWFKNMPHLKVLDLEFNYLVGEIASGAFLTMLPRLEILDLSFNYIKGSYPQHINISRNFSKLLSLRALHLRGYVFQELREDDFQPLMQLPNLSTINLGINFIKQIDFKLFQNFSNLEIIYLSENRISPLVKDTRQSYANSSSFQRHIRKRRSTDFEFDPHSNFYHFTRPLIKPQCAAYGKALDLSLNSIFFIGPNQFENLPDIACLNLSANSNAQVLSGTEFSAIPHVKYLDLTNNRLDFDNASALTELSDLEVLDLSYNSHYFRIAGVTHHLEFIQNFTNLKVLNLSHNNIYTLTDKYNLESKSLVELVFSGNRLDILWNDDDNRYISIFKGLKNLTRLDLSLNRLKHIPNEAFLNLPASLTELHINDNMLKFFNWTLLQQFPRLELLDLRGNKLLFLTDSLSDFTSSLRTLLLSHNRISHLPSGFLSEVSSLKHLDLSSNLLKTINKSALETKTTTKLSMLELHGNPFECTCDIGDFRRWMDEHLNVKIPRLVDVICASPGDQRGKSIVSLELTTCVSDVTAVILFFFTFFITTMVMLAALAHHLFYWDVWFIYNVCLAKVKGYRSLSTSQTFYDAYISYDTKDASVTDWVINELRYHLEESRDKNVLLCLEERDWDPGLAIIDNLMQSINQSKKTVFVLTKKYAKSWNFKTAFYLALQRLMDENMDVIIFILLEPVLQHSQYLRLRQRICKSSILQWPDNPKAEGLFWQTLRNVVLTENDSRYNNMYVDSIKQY

Row | Activity [1] | Activity [2] | Activity [3] | SMILES
1 | Dose-dependent effect | inactive | inactive | Nc1ccn([C@@H]2O[C@H](COP(=O)(S)O[C@H]3[C@@H](O)[C@H](n4cnc5c(N)ncnc54)O[C@@H]3CO)[C@@H](OP(=O)(S)OC[C@H]3O[C@@H](n4ccc(=O)[nH]c4=O)[C@H](O)[C@@H]3OP(=O)(S)OC[C@H]3O[C@@H](n4ccc(=O)[nH]c4=O)[C@H](O)[C@@H]3OP(=O)(S)OC[C@H]3O[C@@H](n4ccc5c(=O)[nH]c(N)nc54)[C@H](O)[C@@H]3OP(=O)(S)OC[C@H]3O[C@@H](n4cnc5c(N)ncnc54)[C@H](O)[C@@H]3OP(=O)(S)OC[C@H]3O[C@@H](n4cnc5c(N)ncnc54)[C@H](O)[C@@H]3OP(=O)(S)OC[C@H]3O[C@@H](n4cnc5c(=O)[nH]c(N)nc54)[C@H](O)[C@@H]3OP(=O)(S)OC[C@H]3O[C@@H](n4ccc(N)nc4=O)[C@H](O)[C@@H]3OP(=O)(S)OC[C@H]3O[C@@H](n4ccc(=O)[nH]c4=O)[C@H](O)[C@@H]3OP(=O)(S)OC[C@H]3O[C@@H](n4ccc(=O)[nH]c4=O)[C@H](O)[C@@H]3OP(=O)(S)OCC(O)COP(=O)(S)O[C@H]3[C@@H](O)[C@H](n4ccc(=O)[nH]c4=O)O[C@@H]3COP(=O)(S)O[C@H]3[C@@H](O)[C@H](n4ccc(=O)[nH]c4=O)O[C@@H]3COP(=O)(S)O[C@H]3[C@@H](O)[C@H](n4ccc(N)nc4=O)O[C@@H]3COP(=O)(S)O[C@H]3[C@@H](O)[C@H](n4cnc5c(=O)[nH]c(N)nc54)O[C@@H]3COP(=O)(S)O[C@H]3[C@@H](O)[C@H](n4cnc5c(N)ncnc54)O[C@@H]3COP(=O)(S)O[C@H]3[C@@H](O)[C@H](n4cnc5c(N)ncnc54)O[C@@H]3COP(=O)(S)O[C@H]3[C@@H](O)[C@H](n4cnc5c(=O)[nH]c(N)nc54)O[C@@H]3COP(=O)(S)O[C@H]3[C@@H](O)[C@H](n4ccc(=O)[nH]c4=O)O[C@@H]3COP(=O)(S)O[C@H]3[C@@H](O)[C@H](n4ccc(=O)[nH]c4=O)O[C@@H]3COP(=O)(S)O[C@H]3[C@@H](O)[C@H](n4ccc(N)nc4=O)O[C@@H]3COP(=O)(S)O[C@H]3[C@@H](O)[C@H](n4cnc5c(N)ncnc54)O[C@@H]3CO)[C@H]2O)c(=O)n1 (stereo partly specified)
2 | Dose-dependent effect | inactive | inactive | Nc1ccn([C@@H]2O[C@H](COP(=O)(S)O[C@H]3[C@@H](O)[C@H](n4cnc5c(N)ncnc54)O[C@@H]3CO)[C@@H](OP(=O)(S)OC[C@H]3O[C@@H](n4ccc(=O)[nH]c4=O)[C@H](O)[C@@H]3OP(=O)(S)OC[C@H]3O[C@@H](n4ccc(=O)[nH]c4=O)[C@H](O)[C@@H]3OP(=O)(S)OC[C@H]3O[C@@H](n4cnc5c(=O)[nH]c(N)nc54)[C@H](O)[C@@H]3OP(=O)(S)OC[C@H]3O[C@@H](n4cnc5c(N)ncnc54)[C@H](O)[C@@H]3OP(=O)(S)OC[C@H]3O[C@@H](n4ccc(N)nc4=O)[C@H](O)[C@@H]3OP(=O)(S)OC[C@H]3O[C@@H](n4cnc5c(=O)[nH]c(N)nc54)[C@H](O)[C@@H]3OP(=O)(S)OC[C@H]3O[C@@H](n4cnc5c(N)ncnc54)[C@H](O)[C@@H]3OP(=O)(S)OC[C@H]3O[C@@H](n4ccc(=O)[nH]c4=O)[C@H](O)[C@@H]3OP(=O)(S)OC[C@H]3O[C@@H](n4ccc(=O)[nH]c4=O)[C@H](O)[C@@H]3OP(=O)(S)OCC(O)COP(=O)(S)O[C@H]3[C@@H](O)[C@H](n4ccc(=O)[nH]c4=O)O[C@@H]3COP(=O)(S)O[C@H]3[C@@H](O)[C@H](n4ccc(=O)[nH]c4=O)O[C@@H]3COP(=O)(S)O[C@H]3[C@@H](O)[C@H](n4cnc5c(N)ncnc54)O[C@@H]3COP(=O)(S)O[C@H]3[C@@H](O)[C@H](n4cnc5c(=O)[nH]c(N)nc54)O[C@@H]3COP(=O)(S)O[C@H]3[C@@H](O)[C@H](n4ccc(N)nc4=O)O[C@@H]3COP(=O)(S)O[C@H]3[C@@H](O)[C@H](n4cnc5c(N)ncnc54)O[C@@H]3COP(=O)(S)O[C@H]3[C@@H](O)[C@H](n4cnc5c(=O)[nH]c(N)nc54)O[C@@H]3COP(=O)(S)O[C@H]3[C@@H](O)[C@H](n4ccc(=O)[nH]c4=O)O[C@@H]3COP(=O)(S)O[C@H]3[C@@H](O)[C@H](n4ccc(=O)[nH]c4=O)O[C@@H]3COP(=O)(S)O[C@H]3[C@@H](O)[C@H](n4ccc(N)nc4=O)O[C@@H]3COP(=O)(S)O[C@H]3[C@@H](O)[C@H](n4cnc5c(N)ncnc54)O[C@@H]3CO)[C@H]2O)c(=O)n1 (stereo partly specified)
